# Assay results taken from ChEMBL document CHEMBL1134315 (J Med Chem, 2001).
# Legend:
# Cannabinoid receptor 2 = Cannabinoid receptor 2 (Homo sapiens, UniProt P34972); experiment: Binding affinity to human CB2 cannabinoid receptor using [3H]CP-55940 in HEK293 EBNA transfected cells; assay type: cell-based
# [1] = target: Transient receptor potential cation channel subfamily V member 1 (Rattus norvegicus, UniProt O35433); experiment: Binding affinity to vanilloid VR1 receptor using [3H]resiniferatoxin ([3H]-RTX) in rat spinal cord membranes; assay type: cell membranes, Membrane
# Transient receptor potential cation channel subfamily V member 1, sequence (O35433 whole entry): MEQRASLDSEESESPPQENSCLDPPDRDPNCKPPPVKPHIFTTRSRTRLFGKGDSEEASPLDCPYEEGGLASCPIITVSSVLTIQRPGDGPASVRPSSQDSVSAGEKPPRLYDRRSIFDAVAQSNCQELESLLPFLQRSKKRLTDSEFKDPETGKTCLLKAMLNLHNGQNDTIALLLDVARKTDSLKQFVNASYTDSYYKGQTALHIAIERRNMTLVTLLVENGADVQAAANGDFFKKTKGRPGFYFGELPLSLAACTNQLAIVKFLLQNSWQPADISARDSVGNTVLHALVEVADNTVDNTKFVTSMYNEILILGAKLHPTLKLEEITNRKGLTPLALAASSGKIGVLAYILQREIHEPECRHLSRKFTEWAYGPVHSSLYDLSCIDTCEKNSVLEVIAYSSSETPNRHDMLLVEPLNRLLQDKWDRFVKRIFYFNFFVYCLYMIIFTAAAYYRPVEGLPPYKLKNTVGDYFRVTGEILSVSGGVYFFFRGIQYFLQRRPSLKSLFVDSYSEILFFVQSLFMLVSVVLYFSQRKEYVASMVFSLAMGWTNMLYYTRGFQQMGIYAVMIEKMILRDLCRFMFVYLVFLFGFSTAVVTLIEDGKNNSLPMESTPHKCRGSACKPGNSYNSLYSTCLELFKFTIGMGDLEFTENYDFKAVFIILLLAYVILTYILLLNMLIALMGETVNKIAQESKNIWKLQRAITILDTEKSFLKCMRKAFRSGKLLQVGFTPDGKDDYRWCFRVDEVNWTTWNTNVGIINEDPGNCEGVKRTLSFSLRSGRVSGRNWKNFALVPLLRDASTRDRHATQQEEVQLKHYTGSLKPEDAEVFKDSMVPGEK
# In short: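 Radioligand displacement binding used these systems: CB1, rat cerebellum membranes with [3H]WIN55212-2; CB2, HEK293EBNA cells transfected with the human CB2 receptor, with [3H]CP55940; VR1, rat spinal cord membranes with [3H]RTX. Ki values come from two independent experiments, each run in triplicate, and are reported as mean ± standard error.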
# U-937 [2] = experiment: Ability to inhibit [3H]anandamide uptake in human lymphoma U937 cells; assay type: functional, cell-based
# In short: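 IC50 values come from three independent experiments, each run in triplicate, and are reported as mean ± standard error.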
# Cannabinoid receptor 1 = Cannabinoid receptor 1 (Rattus norvegicus, UniProt P20272); experiment: Binding affinity to CB1 cannabinoid receptor using [3H]WIN-55212-2 in rat cerebellum membranes; assay type: cell membranes, Membrane
# Cannabinoid receptor 1, sequence (P20272 whole entry): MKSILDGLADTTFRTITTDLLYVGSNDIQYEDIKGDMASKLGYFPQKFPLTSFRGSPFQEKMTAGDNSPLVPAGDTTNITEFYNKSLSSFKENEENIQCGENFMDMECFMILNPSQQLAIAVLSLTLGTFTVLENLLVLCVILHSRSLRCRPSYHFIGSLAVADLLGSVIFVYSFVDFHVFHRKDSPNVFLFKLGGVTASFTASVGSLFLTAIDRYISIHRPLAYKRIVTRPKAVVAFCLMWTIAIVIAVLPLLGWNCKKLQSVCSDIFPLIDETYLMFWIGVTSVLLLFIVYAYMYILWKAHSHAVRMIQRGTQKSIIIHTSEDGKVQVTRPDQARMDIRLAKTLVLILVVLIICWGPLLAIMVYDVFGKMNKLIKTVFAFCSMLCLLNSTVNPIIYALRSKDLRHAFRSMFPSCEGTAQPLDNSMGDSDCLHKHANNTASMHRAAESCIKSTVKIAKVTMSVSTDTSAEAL
# U-937 [3] = experiment: Ability to inhibit [3H]anandamide uptake in human lymphoma U937 cells; inactive; assay type: functional, cell-based
# Cannabinoid receptor 2, sequence (P34972 whole entry): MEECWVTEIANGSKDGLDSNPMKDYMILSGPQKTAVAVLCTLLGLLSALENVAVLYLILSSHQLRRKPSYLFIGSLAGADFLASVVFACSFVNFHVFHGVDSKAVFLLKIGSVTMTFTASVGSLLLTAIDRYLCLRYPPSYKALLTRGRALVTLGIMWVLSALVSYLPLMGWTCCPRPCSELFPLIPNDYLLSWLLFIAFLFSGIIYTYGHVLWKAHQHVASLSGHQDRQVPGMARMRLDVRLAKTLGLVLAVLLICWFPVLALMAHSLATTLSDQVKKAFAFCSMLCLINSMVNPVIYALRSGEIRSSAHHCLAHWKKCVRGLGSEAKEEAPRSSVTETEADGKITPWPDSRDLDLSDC
Compound,Ki (Cannabinoid receptor 2),Ki [1],IC50 (U-937 [2]),Ki (Cannabinoid receptor 1),IC50 (U-937 [3])
CCCCC/C=C\C/C=C\C/C=C\C/C=C\CCCC(=O)OCc1ccsc1,> 1000 nM,> 5 µM,3 µM,> 1000 nM,–
CCCCC/C=C\C/C=C\C/C=C\C/C=C\CCCC(=O)NCC1CCCO1 (configuration not stated),> 1000 nM,> 5 µM,8 µM,> 1000 nM,–
CCCCC/C=C\C/C=C\C/C=C\C/C=C\CCCC(=O)OCC1CCCO1 (configuration not stated),> 1000 nM,> 5 µM,18 µM,> 1000 nM,–
CCCCC/C=C\C/C=C\C/C=C\C/C=C\CCCC(=O)OCC1CCOC1 (configuration not stated),> 1000 nM,> 5 µM,–,–,–
CCCCC/C=C\C/C=C\C/C=C\C/C=C\CCCC(=O)OCc1ccoc1,> 1000 nM,< 5 µM,14 µM,> 1000 nM,–
CCCCC/C=C\C/C=C\C/C=C\C/C=C\CCCC(=O)OCc1cccs1,> 1000 nM,> 5 µM,–,> 1000 nM,Not Active
CCCCC/C=C\C/C=C\C/C=C\C/C=C\CCCC(=O)OCc1ccco1,> 1000 nM,> 5 µM,24 µM,> 1000 nM,–
CCCCC/C=C\C/C=C\C/C=C\C/C=C\CCCC(=O)NCc1ccco1,> 1000 nM,< 5 µM,5 µM,> 1000 nM,–
CCCCC/C=C\C/C=C\C/C=C\C/C=C\CCCC(=O)Nc1ccc(O)cc1,> 1000 nM,> 5 µM,4 µM,> 1000 nM,–
CCCCC/C=C\C/C=C\C/C=C\C/C=C\CCCC(=O)NCc1cccn1C,70 nM,> 5 µM,5 µM,124 nM,–
CCCCC/C=C\C/C=C\C/C=C\C/C=C\CCCC(=O)NCc1cccs1,> 1000 nM,> 5 µM,5.7 µM,> 1000 nM,–
CCCCC/C=C\C/C=C\C/C=C\C/C=C\CCCC(=O)NCc1ccoc1,67 nM,> 5 µM,0.8 µM,> 1000 nM,–
CCCCC/C=C\C/C=C\C/C=C\C/C=C\CCCC(=O)NCCO [ANANDAMIDE],–,0.169 µM,–,–,–
